Values after ≈ are worked out from the molar mass of the structure shown. Active and inactive are the calls of the source. The calls are words filed in the database; no cut-off is given here.
Assays:
[1] = system: Glucokinase (Homo sapiens); test: Activity of glucokinase at 30 uM
[2] = system: Glucokinase (Homo sapiens); test: Activity of glucokinase assessed as stimulatory concentration required to increase 1.5 fold enzymatic activity
[3] = system: Glucokinase (Homo sapiens); test: Activity of glucokinase up to 10 uM
[4] = Volume of distribution at steady state in CD rat at 5 mg/kg, iv; assay type: ADME, organism-based; set-up: dose 5 mg/kg, route intravenous; details: in vivo, read-out: Vdss
[5] = AUC (0 to infinity) in CD rat at 5 mg/kg, iv; assay type: ADME, organism-based; set-up: time infinity, dose 5 mg/kg, route intravenous; details: plasma
Mus musculus = test: Reduction in glucose AUC in C57BL/6J mouse at 50 mg/kg, po pretreated 30 mins by oral glucose tolerance test relative to control; assay type: functional, organism-based; set-up: dose 50 mg/kg
In short: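 Male C57BL/6J mice got a single oral 50 mg/kg dose and underwent an oral glucose tolerance test. Fasting glucose and glucose tolerance were compared with vehicle-treated animals. Values are mean ± STD, n = 6 per time point; Student's t test, P < 0.05.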

[6] = AUC (0 to infinity) in CD rat at 30 mg/kg, po; assay type: ADME, organism-based; set-up: time infinity, dose 30 mg/kg, route oral; details: plasma
[7] = Oral bioavailability in CD rat at 10 mg/kg; assay type: ADME, organism-based; details: in vivo
[8] = Tmax in CD rat at 10 mg/kg, po; assay type: ADME, organism-based; set-up: dose 10 mg/kg, route oral; details: in vivo
[9] = Cmax in CD rat at 30 mg/kg, po; assay type: ADME, organism-based; set-up: dose 30 mg/kg, route oral; details: in vivo
Pancreatic islet = test: […] of glucose-stimulated insulin secretion in C57BL/6J mouse isolated pancreatic islets cells after 4 to 5 days
[10] = Tmax in CD rat at 30 mg/kg, po; assay type: ADME, organism-based; set-up: dose 30 mg/kg, route oral; details: in vivo
[11] = Cmax in CD rat at 10 mg/kg, po; assay type: ADME, organism-based; set-up: dose 10 mg/kg, route oral; details: in vivo
[12] = AUC (0 to infinity) in CD rat at 10 mg/kg, po; assay type: ADME, organism-based; set-up: time infinity, dose 10 mg/kg, route oral; details: plasma
[13] = Clearance in CD rat at 5 mg/kg, iv; assay type: ADME, organism-based; set-up: dose 5 mg/kg, route intravenous; details: in vivo
[14] = Aqueous solubility of the compound; assay type: physicochemical
[15] = Oral bioavailability in CD rat at 30 mg/kg; assay type: ADME, organism-based; details: in vivo
[16] = system: Glucokinase (Homo sapiens); test: Activation of glucokinase assessed as increase in Vmax at 1 uM relative to control
[17] = system: Glucokinase (Homo sapiens); test: Activation of glucokinase at 20 uM relative to control
[18] = system: Glucokinase (Homo sapiens); test: Activation of glucokinase assessed as […] in Km at 20 uM relative to control
[19] = system: Glucokinase (Homo sapiens); test: Activation of glucokinase assessed as […] in Km at 1 uM relative to control

Row | Compound | Activity [2] | also measured
1 | O=C(Nc1nccs1)C(Cc1ccccc1)c1ccc(Cl)c(Cl)c1 (configuration not stated) |  | Activity [1]: inactive
2 | NC(=O)NC(=O)C(CC1CC1)c1ccc(Cl)c(Cl)c1 (configuration not stated) | 40 µM | 
3 | CNC(=O)NC(=O)C(CC(C)C)c1ccc(Cl)c(Cl)c1 (configuration not stated) | 6 µM | 
4 | CNC(=O)NC(=O)C(CC1CCCC1)c1ccc(Cl)cc1 (configuration not stated) | 5.4 µM | 
5 | CNC(=O)NC(=O)[C@@H](CC1CCCC1)c1ccc(Cl)c(Cl)c1 |  | Activity [1]: inactive; Activity [3]: inactive
6 | CNC(=O)NC(=O)C(CC1CCCCC1)c1ccc(Cl)c(Cl)c1 (configuration not stated) | 1.4 µM | 
7 | COC(=O)c1cnc(NC(=O)C(CC2CCCC2)c2ccc(Cl)c(Cl)c2)s1 (configuration not stated) | 0.92 µM | 
8 | O=C(NCCO)NC(=O)C(CC1CCCC1)c1ccc(Cl)c(Cl)c1 (configuration not stated) | 3.4 µM | 
9 | CC(C)CC(C(=O)NC(=O)N(C)C)c1ccc(Cl)c(Cl)c1 (configuration not stated) |  | Activity [1]: inactive
10 | NC(=O)NC(=O)C(CC1CCCC1)c1ccc(Cl)c(Cl)c1 (configuration not stated) | 4.4 µM | 
11 | COC(=O)CNC(=O)NC(=O)C(CC1CCCC1)c1ccc(Cl)c(Cl)c1 (configuration not stated) | 0.55 µM | 
12 | Cc1csc(NC(=O)C(CC2CCCC2)c2ccc(Cl)c(Cl)c2)n1 (configuration not stated) | 1.2 µM | 
13 | CCOC(=O)c1csc(NC(=O)C(CC2CCCC2)c2ccc(Cl)c(Cl)c2)n1 (configuration not stated) | 2.7 µM | 
14 | O=C(O)c1csc(NC(=O)C(CC2CCCC2)c2ccc(Cl)c(Cl)c2)n1 (configuration not stated) | 29 µM | 
15 | CNC(=O)NC(=O)C(CC1CCCC1)c1cccc(S(=O)(=O)C(F)(F)F)c1 (configuration not stated) | 1 µM | 
16 | CC(C)CNC(=O)NC(=O)C(CC1CCCC1)c1ccc(Cl)c(Cl)c1 (configuration not stated) | 6.3 µM | 
17 | CNC(=O)NC(=O)C(CCC1CCCC1)c1ccc(Cl)c(Cl)c1 (configuration not stated) |  | Activity [1]: inactive
18 | O=C(O)CNC(=O)NC(=O)C(CC1CCCC1)c1ccc(Cl)c(Cl)c1 (configuration not stated) | inactive | 
19 | CCOC(=O)CNC(=O)NC(=O)C(CC1CCCC1)c1ccc(Cl)c(Cl)c1 (configuration not stated) | 1.3 µM | 
20 | CNC(=O)NC(=O)C(CC1CCCC1)c1ccc(SC(F)(F)F)cc1 (configuration not stated) | 1.4 µM | 
21 | O=C(O)Cc1csc(NC(=O)C(CC2CCCC2)c2ccc(Cl)c(Cl)c2)n1 (configuration not stated) | 8 µM | 
22 | NC(=O)NC(=O)C(CC1CCC1)c1ccc(Cl)c(Cl)c1 (configuration not stated) | 10 µM | 

Row | Compound | Activity [2] | also measured
23 | NC(=O)NC(=O)C(CC1CCCCCC1)c1ccc(Cl)c(Cl)c1 (configuration not stated) | 12 µM | 
24 | O=C(Nc1nc(CO)cs1)C(CC1CCCC1)c1ccc(Cl)c(Cl)c1 (configuration not stated) | 0.99 µM | 
25 | CNC(=O)NC(=O)C(CC1CCCC1)c1ccc(SC)cc1 (configuration not stated) | 3.2 µM | 
26 | CNC(=O)NC(=O)C(CC1CCCC1)c1ccc(F)c(F)c1 (configuration not stated) | 8.5 µM | 
27 | COC(=O)Cc1csc(NC(=O)C(CC2CCCC2)c2ccc(Cl)c(Cl)c2)n1 (configuration not stated) | 0.82 µM | 
28 | COC(=O)CCNC(=O)NC(=O)C(CC1CCCC1)c1ccc(Cl)c(Cl)c1 (configuration not stated) | 3.2 µM | 
29 | CCOC(=O)Cc1csc(NC(=O)C(CC2CCCC2)c2ccc(Cl)c(Cl)c2)n1 (configuration not stated) | 0.61 µM | 
30 | O=C(O)c1cnc(NC(=O)C(CC2CCCC2)c2ccc(Cl)c(Cl)c2)s1 (configuration not stated) | 26 µM | 
31 | CNC(=O)NC(=O)C(CC1CCCC1)c1ccccc1 (configuration not stated) | 28.2 µM | 
32 | O=C(Nc1nccs1)C(CC1CCCC1)c1cccc(S(=O)(=O)C(F)(F)F)c1 (configuration not stated) | 1.4 µM | 
33 | CNC(=S)NC(=O)C(CC1CCCC1)c1ccc(Cl)c(Cl)c1 (configuration not stated) | 3.8 µM | 
34 | CNC(=O)N(C)C(=O)C(CC1CCCC1)c1ccc(Cl)c(Cl)c1 (configuration not stated) |  | Activity [1]: inactive
35 | N=C(N)NC(=O)C(CC1CCCC1)c1ccc(Cl)c(Cl)c1 (configuration not stated) |  | Activity [1]: inactive
36 | CNC(=O)NC(=O)C(CC1CCCC1)c1cccc(Cl)c1 (configuration not stated) | 3.7 µM | 
37 | CNC(=O)NC(=O)C(CC1CCCC1)c1ccc(Br)cc1 (configuration not stated) | 3.8 µM | 
38 | CNC(=O)NC(=O)C(CC1CCCC1)c1ccc(S(C)(=O)=O)cc1 (configuration not stated) | 1.5 µM | 
39 | CCOC(=O)c1cnc(NC(=O)C(CC2CCCC2)c2ccc(Cl)c(Cl)c2)s1 (configuration not stated) | 8 µM | 
40 | O=C(Nc1ncc(CO)s1)C(CC1CCCC1)c1ccc(Cl)c(Cl)c1 (configuration not stated) | 0.75 µM | 
41 | C[S+]([O-])c1ccc(C(CC2CCCC2)C(=O)Nc2nccs2)cc1 (configuration not stated) | 2.2 µM | 
42 | NC(=O)NC(=O)C(CC1CCCCC1)c1ccc(Cl)c(Cl)c1 (configuration not stated) | 8.9 µM | 
43 | CCCNC(=O)NC(=O)C(CC1CCCC1)c1ccc(Cl)c(Cl)c1 (configuration not stated) | 1.3 µM | 
44 | CS(=O)(=O)c1ccc([C@@H](CC2CCCC2)C(=O)Nc2nccs2)cc1 [Ro-281675] |  | Vd [4]: 2.16 L/kg; AUC(0-inf) [5]: 2770 ng·h/mL; Activity (Mus musculus): Active; AUC(0-inf) [6]: 51700 ng·h/mL; bioavailability [7]: 92.8%; Tmax [8]: 3.3 h; Cmax [9]: 4300 µg/mL; Activity (Pancreatic islet): Dose-dependent effect; Tmax [10]: 4.7 h; Cmax [11]: 1140 µg/mL; AUC(0-inf) [12]: 5150 ng·h/mL; clearance [13]: 30 mL/min/kg

Row | Compound | Activity [2] | also measured
45 | O=C(Nc1nc(CCO)cs1)C(CC1CCCC1)c1ccc(Cl)c(Cl)c1 (configuration not stated) | 0.84 µM | 
46 | CCCCNC(=O)NC(=O)C(CC1CCCC1)c1ccc(Cl)c(Cl)c1 (configuration not stated) |  | Activity [1]: inactive
47 | CNC(=O)NC(=O)C(CC1CCCC1)c1ccc(Cl)c(Cl)c1 (configuration not stated) | 1 µM | 
48 | O=C(Nc1nccs1)C(CC1CCCC1)c1ccc(SC(F)(F)F)cc1 (configuration not stated) | 1.8 µM | 
49 | CCNC(=O)NC(=O)C(CC1CCCC1)c1ccc(Cl)c(Cl)c1 (configuration not stated) | 0.53 µM | 
50 | O=C(Nc1nccs1)C(CC1CCCC1)c1ccc(Cl)cc1 (configuration not stated) | 3.1 µM | 
51 | CNC(=O)NC(=O)C(CC1CCCC1)c1ccc([N+](=O)[O-])cc1 (configuration not stated) | 5.4 µM | 
52 | O=C1NCCN1C(=O)C(CC1CCCC1)c1ccc(Cl)c(Cl)c1 (configuration not stated) |  | Activity [1]: inactive
53 | CSc1ccc(C(CC2CCCC2)C(=O)Nc2nccs2)cc1 (configuration not stated) | 2.2 µM | 
54 | C=CCNC(=O)NC(=O)C(CC1CCCC1)c1ccc(Cl)c(Cl)c1 (configuration not stated) | 1.3 µM | 
55 | Cc1cnc(NC(=O)C(CC2CCCC2)c2ccc(Cl)c(Cl)c2)s1 (configuration not stated) | 0.64 µM | 
56 | CC(C)CC(C(=O)NC(N)=O)c1ccc(Cl)c(Cl)c1 (configuration not stated) | 29 µM | 
57 | CCOC(=O)CCNC(=O)NC(=O)C(CC1CCCC1)c1ccc(Cl)c(Cl)c1 (configuration not stated) | 8.4 µM | 
58 | O=C(O)CCNC(=O)NC(=O)C(CC1CCCC1)c1ccc(Cl)c(Cl)c1 (configuration not stated) |  | Activity [1]: inactive
59 | CNC(=O)NC(=O)C(CC1CCCC1)c1ccc(S(=O)(=O)C(F)(F)F)cc1 (configuration not stated) | 0.3 µM | 
60 | O=C(Nc1nccs1)C(CC1CCCC1)c1cccc(Cl)c1 (configuration not stated) | 1.7 µM | 
61 | Cc1nc(NC(=O)C(CC2CCCC2)c2ccc(Cl)c(Cl)c2)sc1C (configuration not stated) | 1.6 µM | 
62 | O=C(Nc1nccs1)C(CC1CCCC1)c1ccc(S(=O)(=O)C(F)(F)F)cc1 (configuration not stated) | 0.19 µM | 
63 | COC(=O)c1csc(NC(=O)C(CC2CCCC2)c2ccc(Cl)c(Cl)c2)n1 (configuration not stated) | 0.5 µM | solubility [14]: 24 µg/mL (≈ 56.2 µM)
64 | CNC(=O)NC(=O)[C@H](CC1CCCC1)c1ccc(Cl)c(Cl)c1 | 0.41 µM | bioavailability [15]: 13%; Vd [4]: 4.21 L/kg; AUC(0-inf) [5]: 1880 ng·h/mL; Activity (Mus musculus): Active; fold change (FC) [16]: 1.4; fold change (FC) [17]: 1.7; fold change (FC) [18]: 0.22; AUC(0-inf) [6]: 1460 ng·h/mL; bioavailability [7]: 12%; Tmax [8]: 1.4 h; Cmax [9]: 0.471 µg/mL; Activity (Pancreatic islet): Dose-dependent effect; Tmax [10]: 3.3 h; Cmax [11]: 133 µg/mL; fold change (FC) [19]: 0.66; AUC(0-inf) [12]: 455 ng·h/mL; clearance [13]: 43.5 mL/min/kg
65 | O=C(Nc1nccs1)C(CC1CCCC1)c1ccc([N+](=O)[O-])cc1 (configuration not stated) | 0.84 µM | 
66 | O=C(Nc1nccs1)C(CC1CCCC1)c1ccc(Cl)c(Cl)c1 (configuration not stated) | 0.94 µM | solubility [14]: 5 µg/mL (≈ 13.5 µM)

— ChEMBL document CHEMBL1157747, “Discovery, structure-activity relationships, pharmacokinetics, and efficacy of glucokinase activator (2R)-3-cyclopentyl-2-(4-methanesulfonylphenyl)-N-thiazol-2-yl-propionamide (RO0281675)” (J Med Chem, 2010)
